Data reported in ChEMBL document CHEMBL1153887, “Cyclocondensation reaction of heterocyclic carbonyl compounds. Part XIII: synthesis and cytotoxic activity of some 3,7-diaryl-5-(3,4,5-trimethoxyphenyl)pyrazolo[4,3-e][1,2,4]triazines” (Eur J Med Chem, 2009).

Legend:
CCRF-CEM [1] = experiment: Cytotoxicity against human CEM cells after 72 hrs by MTT assay; assay type: cell-based
CCRF-CEM [2] = experiment: Cytotoxicity against human daunorubicin-resistant CEM cells after 72 hrs by MTT assay; assay type: cell-based
Procedure, shortened: (§1)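 Cells seeded at 2500–30,000 cells/well and left 24 h at 37 °C, 5% CO₂, then fourfold dilution series in duplicate for 72 h. MTT for 4 h, formazan dissolved in 10% SDS (pH 5.5), OD read at 540 nm against controls. Mean of three independent experiments.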

K562 [3] = experiment: Cytotoxicity against human K562 cells after 72 hrs by MTT assay; assay type: functional, cell-based; conditions: K562, 72 h
K562 [4] = experiment: Cytotoxicity against human paclitaxel-resistant K562 cells after 72 hrs by MTT assay; assay type: functional, cell-based; conditions: K562, 72 h; procedure, shortened: as §1
A549 = experiment: Cytotoxicity against human A549 cells after 72 hrs by MTT assay; assay type: functional, cell-based; conditions: A549, 72 h

SMILES	IC50 (CCRF-CEM [1])	IC50 (CCRF-CEM [2])	IC50 (K562 [3])	IC50 (K562 [4])	IC50 (A549)
COc1cc(/C(=N\Nc2ccc(Cl)cc2)c2nc(-c3ccc(Cl)cc3)n[nH]c2=O)cc(OC)c1OC	7.67 µM	37.7 µM	10.2 µM	12.5 µM	3.81 µM
COc1ccc(-n2nc(-c3cc(OC)c(OC)c(OC)c3)c3nc(-c4ccc(Cl)cc4)nnc32)cc1	226 µM	139 µM	248 µM	250 µM	113 µM
COc1cc(-c2nn(-c3ccc(Cl)cc3)c3nnc(-c4ccccc4)nc23)cc(OC)c1OC	150 µM	156 µM	250 µM	173 µM	57.3 µM
COc1ccc(-c2n[nH]c(=O)c(/C(=N/Nc3ccccc3)c3cc(OC)c(OC)c(OC)c3)n2)cc1	9.81 µM	39.8 µM	18.4 µM	31.8 µM	23.7 µM
COc1cccc(N/N=C(\c2cc(OC)c(OC)c(OC)c2)c2nc(-c3cc(OC)c(OC)c(OC)c3)n[nH]c2=O)c1	7.83 µM	140 µM	112 µM	22.1 µM	3.38 µM
COc1ccc(-n2nc(-c3cc(OC)c(OC)c(OC)c3)c3nc(-c4ccccc4)nnc32)cc1	117 µM	100 µM	84.4 µM	150 µM	39 µM
COc1cc(-c2nn(-c3ccccc3)c3nnc(-c4ccc(Cl)cc4)nc23)cc(OC)c1OC	11.6 µM	113 µM	220 µM	225 µM	130 µM
COc1ccc(-n2nc(-c3cc(OC)c(OC)c(OC)c3)c3nc(-c4cc(OC)c(OC)c(OC)c4)nnc32)cc1	36.9 µM	118 µM	66.2 µM	161 µM	75.6 µM
COc1ccc(-c2nnc3c(n2)c(-c2cc(OC)c(OC)c(OC)c2)nn3-c2ccc(OC)cc2)cc1	124 µM	118 µM	186 µM	229 µM	113 µM
COc1ccc(-c2n[nH]c(=O)c(Cc3cc(OC)c(OC)c(OC)c3)n2)cc1	3.15 µM	13.3 µM	3.07 µM	19.9 µM	9.31 µM
COc1ccc(-c2nnc3c(n2)c(-c2cc(OC)c(OC)c(OC)c2)nn3-c2cccc(OC)c2)cc1	54.5 µM	184 µM	115 µM	174 µM	124 µM
COc1ccc(-c2n[nH]c(=O)c(/C(=N/Nc3cccc(OC)c3)c3cc(OC)c(OC)c(OC)c3)n2)cc1	68.7 µM	132 µM	162 µM	250 µM	250 µM
COc1ccc(N/N=C(\c2cc(OC)c(OC)c(OC)c2)c2nc(-c3ccc(Cl)cc3)n[nH]c2=O)cc1	9.49 µM	9.16 µM	7.5 µM	8.33 µM	2.34 µM
COc1cccc(-n2nc(-c3cc(OC)c(OC)c(OC)c3)c3nc(-c4cc(OC)c(OC)c(OC)c4)nnc32)c1	48.3 µM	109 µM	164 µM	141 µM	163 µM
COc1cc(-c2nn(-c3ccc(Cl)cc3)c3nnc(-c4ccc(Cl)cc4)nc23)cc(OC)c1OC	68.9 µM	126 µM	190 µM	222 µM	155 µM
COc1cc(/C(=N\Nc2ccccc2)c2nc(-c3ccc(Cl)cc3)n[nH]c2=O)cc(OC)c1OC	10.8 µM	37.7 µM	17.5 µM	33.1 µM	22.1 µM
COc1cc(-c2nnc3c(n2)c(-c2cc(OC)c(OC)c(OC)c2)nn3-c2cc(OC)c(OC)c(OC)c2)cc(OC)c1OC	246 µM	201 µM	241 µM	250 µM	194 µM
COc1cccc(N/N=C(\c2cc(OC)c(OC)c(OC)c2)c2nc(-c3ccc(Cl)cc3)n[nH]c2=O)c1	11.5 µM	133 µM	41.8 µM	26.3 µM	8.32 µM
COc1ccc(N/N=C(\c2cc(OC)c(OC)c(OC)c2)c2nc(-c3cc(OC)c(OC)c(OC)c3)n[nH]c2=O)cc1	5.71 µM	34.6 µM	18.7 µM	8.91 µM	3.39 µM
COc1cccc(-n2nc(-c3cc(OC)c(OC)c(OC)c3)c3nc(-c4ccc(Cl)cc4)nnc32)c1	54.7 µM	108 µM	192 µM	219 µM	2.86 µM

SMILES	IC50 (CCRF-CEM [1])	IC50 (CCRF-CEM [2])	IC50 (K562 [3])	IC50 (K562 [4])	IC50 (A549)
COc1cc(N/N=C(\c2cc(OC)c(OC)c(OC)c2)c2nc(-c3cc(OC)c(OC)c(OC)c3)n[nH]c2=O)cc(OC)c1OC	53.8 µM	158 µM	94.3 µM	118 µM	162 µM
COc1ccc(-c2n[nH]c(=O)c(/C(=N/Nc3ccccc3OC)c3cc(OC)c(OC)c(OC)c3)n2)cc1	54.6 µM	141 µM	148 µM	250 µM	250 µM
COc1cc(/C(=N\Nc2ccc(Cl)cc2)c2nc(-c3ccccc3)n[nH]c2=O)cc(OC)c1OC	25.1 µM	46.8 µM	12 µM	38.4 µM	8.55 µM
COc1ccc(N/N=C(\c2cc(OC)c(OC)c(OC)c2)c2nc(-c3ccccc3)n[nH]c2=O)cc1	4.16 µM	9.46 µM	6.27 µM	11 µM	3.06 µM
COc1cccc(-n2nc(-c3cc(OC)c(OC)c(OC)c3)c3nc(-c4ccccc4)nnc32)c1	8.41 µM	99.3 µM	117 µM	159 µM	0.61 µM
COc1cc(Cc2nc(-c3ccccc3)n[nH]c2=O)cc(OC)c1OC	2.71 µM	3.21 µM	1.17 µM	3.88 µM	3.46 µM
COc1cc(-c2nn(-c3ccccc3)c3nnc(-c4ccccc4)nc23)cc(OC)c1OC	109 µM	108 µM	169 µM	216 µM	86.6 µM
COc1cc(/C(=N\Nc2ccccc2)c2nc(-c3ccccc3)n[nH]c2=O)cc(OC)c1OC	10.6 µM	18.2 µM	11.5 µM	19.3 µM	7.14 µM
COc1cc(/C=C(/NC(=O)c2ccccc2)C(=O)NN)cc(OC)c1OC	124 µM	121 µM	162 µM	162 µM	164 µM
COc1ccc(-c2nnc3c(n2)c(-c2cc(OC)c(OC)c(OC)c2)nn3-c2ccccc2)cc1	114 µM	114 µM	166 µM	203 µM	78.8 µM
COc1ccc(-c2n[nH]c(=O)c(/C(=N/Nc3ccc(Cl)cc3)c3cc(OC)c(OC)c(OC)c3)n2)cc1	20.2 µM	50.1 µM	41.3 µM	238 µM	18.5 µM
COc1ccc(C(=O)N/C(=C/c2cc(OC)c(OC)c(OC)c2)C(=O)NN)cc1	144 µM	147 µM	172 µM	167 µM	134 µM
COc1cc(/C=C(/NC(=O)c2cc(OC)c(OC)c(OC)c2)C(=O)NN)cc(OC)c1OC	123 µM	126 µM	160 µM	153 µM	103 µM
COc1cc(Cc2nc(-c3ccc(Cl)cc3)n[nH]c2=O)cc(OC)c1OC	12.9 µM	14.6 µM	9.63 µM	24.7 µM	15.8 µM
COc1cc(Cc2nc(-c3cc(OC)c(OC)c(OC)c3)n[nH]c2=O)cc(OC)c1OC	38.4 µM	129 µM	82.1 µM	138 µM	117 µM
COc1ccccc1-n1nc(-c2cc(OC)c(OC)c(OC)c2)c2nc(-c3cc(OC)c(OC)c(OC)c3)nnc21	126 µM	125 µM	182 µM	156 µM	15 µM
COc1ccc(-c2nnc3c(n2)c(-c2cc(OC)c(OC)c(OC)c2)nn3-c2ccccc2OC)cc1	105 µM	119 µM	178 µM	155 µM	6.58 µM
COc1ccc(-c2nnc3c(n2)c(-c2cc(OC)c(OC)c(OC)c2)nn3-c2ccc(Cl)cc2)cc1	115 µM	118 µM	203 µM	232 µM	113 µM
COc1cc(/C=C(/NC(=O)c2ccc(Cl)cc2)C(=O)NN)cc(OC)c1OC	134 µM	130 µM	166 µM	174 µM	161 µM
COc1cccc(N/N=C(\c2cc(OC)c(OC)c(OC)c2)c2nc(-c3ccccc3)n[nH]c2=O)c1	8.6 µM	19.3 µM	12.7 µM	13.7 µM	8.3 µM
